Activity calls are given as the source filed them. No cut-off for these calls is given here. A value given as a limit tells only on which side of the number the result lay.

In assay [1] the target is Dual specificity protein kinase CLK1 (Homo sapiens, UniProt P49759). As to the kind of experiment: Inhibition of CLK1 (unknown origin) using KKGRSRSRSRSRSR as substrate after 40 mins in presence of [gamma-33P]ATP by microbeta scintillation counting. An outline of the steps: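 CLK1 was assayed with RS peptide substrate at 100 µM ATP.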
The target of assay [2] is T1, Dual specificity tyrosine-phosphorylation-regulated kinase 2 (Homo sapiens, UniProt Q92630).
T1 sequence (Q92630 whole entry): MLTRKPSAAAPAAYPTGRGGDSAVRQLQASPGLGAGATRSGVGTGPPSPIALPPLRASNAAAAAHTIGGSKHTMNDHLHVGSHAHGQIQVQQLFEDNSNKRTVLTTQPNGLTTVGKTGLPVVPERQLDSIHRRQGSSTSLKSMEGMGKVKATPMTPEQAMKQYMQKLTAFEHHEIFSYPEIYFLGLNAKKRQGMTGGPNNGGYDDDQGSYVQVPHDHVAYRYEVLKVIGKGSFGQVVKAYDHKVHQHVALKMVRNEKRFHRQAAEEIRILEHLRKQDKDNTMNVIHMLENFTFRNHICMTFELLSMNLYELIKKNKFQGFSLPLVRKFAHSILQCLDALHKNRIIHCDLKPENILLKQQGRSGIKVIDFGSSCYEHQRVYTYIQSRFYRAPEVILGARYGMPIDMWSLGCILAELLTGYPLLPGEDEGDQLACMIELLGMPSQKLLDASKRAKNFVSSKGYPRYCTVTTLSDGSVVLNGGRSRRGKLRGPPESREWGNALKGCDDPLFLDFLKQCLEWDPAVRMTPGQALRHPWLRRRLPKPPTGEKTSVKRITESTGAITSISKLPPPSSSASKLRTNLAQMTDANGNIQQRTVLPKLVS
The experiment in a line: Inhibition of DYRK2 (unknown origin) using woodtide as substrate after 40 mins in presence of [gamma-33P]ATP by microbeta scintillation counting.

For assay [3], the target named is Dual specificity tyrosine-phosphorylation-regulated kinase 1A (Homo sapiens, UniProt Q13627). As to the kind of experiment: Inhibition of DYRK1A (unknown origin) using woodtide as substrate after 10 mins in presence of [gamma-33P]ATP by microbeta scintillation counting.
A short description of assay [4]: Cytotoxicity against patient-derived JK2 cells assessed as reduction in cell viability after 3 days by Alamar blue assay. The assay is classed as functional, cell-based. Conditions: Homo sapiens, JK2, 72 h. An outline of the steps:
(§1)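 The patient-derived glioblastoma lines were grown as stem cells under defined conditions to keep the phenotype and genotype of the resected tumours. Viability after treatment was read with Alamar blue.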

The nature of assay [5]: Cytotoxicity against patient-derived RN1 cells assessed as reduction in cell viability after 3 days by Alamar blue assay. The assay is classed as functional, cell-based. Conditions: Homo sapiens, RN1, 72 h. Summed up: as §1
A general note: Alamar Blue is a resazurin reagent that responds to reducing activity.

The target in assay [6] is Dual specificity tyrosine-phosphorylation-regulated kinase 1B (Homo sapiens, UniProt Q9Y463). The experiment in a line: Inhibition of DYRK1B (unknown origin) using woodtide as substrate after 40 mins in presence of [gamma-33P]ATP by microbeta scintillation counting.
A short description of assay [7]: Cytotoxicity against patient-derived WK1 cells assessed as reduction in cell viability after 5 days by Alamar blue assay. The assay is classed as functional, cell-based. Conditions: Homo sapiens, WK1, 120 h. An outline of the steps: as §1
The nature of assay [8]: Cytotoxicity against patient-derived SJH1 cells assessed as reduction in cell viability after 3 days by Alamar blue assay. Particulars: Homo sapiens, SJH1, 72 h. The assay is classed as functional, cell-based. Summed up: as §1
Assay [9] is filed under the species Homo sapiens. The experiment in a line: Inhibition of tubulin (unknown origin) polymerization.

Chain of Dual specificity tyrosine-phosphorylation-regulated kinase 1B (Q9Y463 whole entry): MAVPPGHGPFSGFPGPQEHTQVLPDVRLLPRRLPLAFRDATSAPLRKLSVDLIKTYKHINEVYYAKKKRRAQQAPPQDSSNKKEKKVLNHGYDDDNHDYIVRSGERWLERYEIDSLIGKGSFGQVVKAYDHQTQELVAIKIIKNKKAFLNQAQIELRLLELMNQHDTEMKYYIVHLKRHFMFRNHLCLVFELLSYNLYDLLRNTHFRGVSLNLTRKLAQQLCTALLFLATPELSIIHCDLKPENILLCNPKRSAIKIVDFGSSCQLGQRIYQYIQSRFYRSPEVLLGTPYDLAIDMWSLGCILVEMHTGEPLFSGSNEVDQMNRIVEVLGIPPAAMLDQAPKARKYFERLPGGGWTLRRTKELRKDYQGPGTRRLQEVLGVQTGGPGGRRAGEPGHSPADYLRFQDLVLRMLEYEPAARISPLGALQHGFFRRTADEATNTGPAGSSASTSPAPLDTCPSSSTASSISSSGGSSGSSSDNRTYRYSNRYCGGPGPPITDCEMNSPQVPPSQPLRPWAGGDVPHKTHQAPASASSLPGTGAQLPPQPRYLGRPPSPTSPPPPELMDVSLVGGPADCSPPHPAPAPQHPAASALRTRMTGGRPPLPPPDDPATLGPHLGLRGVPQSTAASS
Chain of Dual specificity protein kinase CLK1 (P49759 whole entry): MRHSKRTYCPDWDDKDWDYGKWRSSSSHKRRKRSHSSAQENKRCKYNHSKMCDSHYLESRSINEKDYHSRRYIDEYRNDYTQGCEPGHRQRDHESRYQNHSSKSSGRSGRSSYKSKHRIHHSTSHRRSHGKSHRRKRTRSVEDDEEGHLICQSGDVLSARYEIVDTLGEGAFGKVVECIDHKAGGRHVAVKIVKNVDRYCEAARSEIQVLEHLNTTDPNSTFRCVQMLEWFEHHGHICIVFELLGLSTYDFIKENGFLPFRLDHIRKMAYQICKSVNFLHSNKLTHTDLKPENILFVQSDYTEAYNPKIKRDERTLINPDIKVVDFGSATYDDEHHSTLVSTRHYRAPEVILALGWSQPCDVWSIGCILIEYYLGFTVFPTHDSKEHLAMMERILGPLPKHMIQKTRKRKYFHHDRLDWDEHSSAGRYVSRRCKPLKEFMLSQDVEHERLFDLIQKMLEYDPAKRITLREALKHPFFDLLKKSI

For orientation: IC50 means the concentration that gives 50% inhibition. Broadly, the EC50 is the concentration that produces a half-maximal response. `Oc1ccc(-c2cnc3[nH]cc(-c4ccc5[nH]ccc5c4)c3c2)cc1`: the IC50 in assay [1] was 117 nM; in assay [2] it was 571 nM; in assay [3], 169 nM; in assay [6], 83 nM. For the same compound, the EC50 in assay [4] came to 6300 nM; in assay [5], 5700 nM; in [7], 6200 nM; in [8], 2200 nM.
As to `O=C(Nc1cccc(O)c1)c1cnc2[nH]cc(-c3ccc(O)cc3)c2c1`, the IC50 in assay [1] was determined as 34 nM; in assay [2], 847 nM; in [3], 127 nM; in assay [6], 138 nM. Further, the concentration giving a half-maximal response (EC50) in assay [4] was 38900 nM; in assay [5], 13800 nM; in assay [7] it was 13200 nM; in [8], 5700 nM.
On to `Oc1ccc(-c2ccc3[nH]cc(-c4ccc(O)cc4)c3c2)cc1`, for which the IC50 in [1], in [2], in assay [3] and in [6] was above 1000 nM in each case. Besides, the half-maximal effective concentration (EC50) in assay [4], in [5], in [7] and in [8] was above 50000 nM each time.
Regarding `Oc1ccc(-c2cnc3[nH]cc(-c4ccc(-c5nnn[nH]5)cc4)c3c2)cc1`, the IC50 was found to be 85 nM in assay [1], 416 nM in assay [2], 280 nM in assay [3] and 172 nM in [6]. The 50% effective concentration (EC50) in assay [4], in assay [5], in [7] and in [8] was above 50000 nM in each case.
Take `CC[C@]1(O)C[C@@H]2CN(CCc3c([nH]c4ccccc34)[C@@](C(=O)OC)(c3cc4c(cc3OC)N(C)[C@H]3[C@@](O)(C(=O)OC)[C@H](OC(C)=O)[C@]5(CC)C=CCN6CC[C@]43[C@@H]65)C2)C1`: the inhibition result in assay [9] is “Active”.
As for `Oc1ccc(-c2ccc3[nH]nc(-c4ccc(O)cc4)c3c2)cc1`, the IC50 in [1], in assay [2], in assay [3] and in [6] was above 1000 nM in each case. For the same compound, the EC50 in assay [4], in [5], in assay [7] and in assay [8] was above 50000 nM each time.
On to `Oc1ccc(-c2c[nH]c3ncc(-c4ccc(-c5nnn[nH]5)cc4)cc23)cc1`, for which the half-maximal inhibitory concentration (IC50) in assay [1] turned out to be 70 nM; in [2], 408 nM; in assay [3] it was 86 nM; in assay [6], 42 nM. The 50% effective concentration (EC50) in assay [4], in assay [5], in assay [7] and in [8] was above 50000 nM in each case.
On to `Oc1ccc(-c2cnc3[nH]cc(-c4ccc(O)cc4)c3c2)cc1`, for which the IC50 in assay [1] was 48 nM; in assay [2], 166 nM; in assay [3], 14 nM; in assay [6], 15 nM. Further, the EC50 was 5100 nM in assay [4], 2000 nM in [5], 1100 nM in assay [7] and 4100 nM in assay [8].
As to `CS(=O)(=O)Nc1ccc(-c2cnc3[nH]cc(-c4ccc(O)cc4)c3c2)cc1`, the IC50 was 44 nM in assay [1], 724 nM in [2], 56 nM in [3] and 130 nM in assay [6]. Besides, the concentration giving a half-maximal response (EC50) in assay [4] stood at 13000 nM; in [5], 14000 nM; in assay [7], 42000 nM; in assay [8], 42000 nM.
For the compound `CC(=O)O[C@H]1C(=O)[C@@]2(C)[C@H]([C@H](OC(=O)c3ccccc3)[C@]3(O)C[C@H](OC(=O)[C@H](O)[C@@H](NC(=O)c4ccccc4)c4ccccc4)C(C)=C1C3(C)C)[C@]1(OC(C)=O)CO[C@@H]1C[C@@H]2O`, the inhibition entry in [9] was “Active”.
Take `O=C(Nc1cccc(O)c1)c1c[nH]c2ncc(-c3ccc(O)cc3)cc12`: the concentration for half-maximal inhibition (IC50) in assay [1], in assay [2], in [3] and in assay [6] was above 1000 nM in each case. Also, the EC50 in [4], in assay [5], in assay [7] and in assay [8] was above 50000 nM in each case.
With `Oc1ccc(-c2c[nH]c3ncc(-c4ccc5[nH]ccc5c4)cc23)cc1`, the IC50 came out at 26 nM in [1], 644 nM in [2], 204 nM in assay [3] and 51 nM in assay [6]. For the same compound, the EC50 in [4] was above 50000 nM; in assay [5], above 50000 nM; in assay [7], above 50000 nM; in assay [8], 30000 nM.
In the case of `O=[N+]([O-])c1ccc(-c2cnc3[nH]cc(-c4ccc(O)cc4)c3c2)cc1`, the IC50 is 187 nM in assay [1], above 1000 nM in assay [2], 212 nM in assay [3] and 198 nM in assay [6]. The EC50 in assay [4], in [5], in assay [7] and in assay [8] was above 50000 nM throughout.
Turning to `O=C(Nc1ccc(O)cc1)c1cnc2[nH]cc(-c3ccc(O)cc3)c2c1`, the half-inhibitory concentration (IC50) is 12 nM in assay [1], above 1000 nM in assay [2], 344 nM in [3] and 128 nM in assay [6]. Further, the concentration for a half-maximal effect (EC50) in assay [4] turned out to be 37800 nM; in [5], 12500 nM; in assay [7] it was 21000 nM; in [8] it was 5200 nM.
For the compound `O=C(Nc1ccc(O)cc1)c1c[nH]c2ncc(-c3ccc(O)cc3)cc12`, the concentration for half-maximal inhibition (IC50) in [1], in assay [2], in assay [3] and in [6] was above 1000 nM in each case. Moreover, the concentration for a half-maximal effect (EC50) in assay [4], in assay [5], in [7] and in assay [8] was above 50000 nM in each case.
With `NC(=O)Nc1ccc(-c2cnc3[nH]cc(-c4ccc(O)cc4)c3c2)cc1`, the half-maximal inhibitory concentration (IC50) in [1] is 9.6 nM; in assay [2] it was 476 nM; in assay [3], 31 nM; in assay [6] it was 17 nM. The EC50 was above 50000 nM in assay [4], 22000 nM in assay [5], above 50000 nM in assay [7] and 28000 nM in assay [8].

The record behind these values is ChEMBL document CHEMBL4007420, “Structural Optimization and Pharmacological Evaluation of Inhibitors Targeting Dual-Specificity Tyrosine Phosphorylation-Regulated Kinases (DYRK) and CDC-like kinases (CLK) in Glioblastoma” (J Med Chem, 2017).
